Screens: PubChem BioAssay, several laboratories
Rows were chosen to be rich in hits. Some 1.7% of all compounds tested hit in one or more screens of this group.
PolyA inhibitor = polyadenylation inhibitors in yeast reporter cells, primary screen, luminescence, S. cerevisiae. S. cerevisiae SKY197-pL101 polyadenylation reporter, beta-gal luminescence; efflux-impaired pdr1/pdr3 knockout yeast; score 100 = 6 SD above DMSO. activity score, % at 12 µM. 300,000 compounds, 0.02% hits;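 active = lowest replicate activity score at least 50, where 100 means six control SD above control mean; inconclusive = lowest score under 50 but half or more replicates reach 50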;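 note: yeast exposed to compound for 9 h at 30 °C; higher score means more reporter readthrough which indicates perturbed polyadenylation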
Neddylation inh = inhibitors of cullin neddylation, primary screen, biochemical, TR-FRET, uHTS, NAE and Ubc12 | 360,000 compounds, 0.58% hits | calls only at 25 µM | NEDD8-conjugating enzyme Ubc12 (Homo sapiens) + NEDD8-activating enzyme E1 regulatory … | AID 651699, 2012; in the data active = inhibition above about 36%
procasp3 activ = activators of human procaspase-3 D3A mutant, primary screen, biochemical, absorbance, PC-3 D3A mutant, single concentration. Caspase-3 (Homo sapiens), P42574. recombinant procaspase-3 D3A, Ac-DEVD-pNA absorbance 405 nm. activation, % at 8.5 µM. 330,000 compounds, 0.11% hits. AID 463141, 2010;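 active = activation above the mean of all tested compounds plus 3 SD, cut at about 21% in these data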;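 note: 0% = DMSO alone and 100% = DMSO wells spiked with extra 5 µM PC-3 D3A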
Target sequence (P42574 whole entry D9A/D28A/D175A): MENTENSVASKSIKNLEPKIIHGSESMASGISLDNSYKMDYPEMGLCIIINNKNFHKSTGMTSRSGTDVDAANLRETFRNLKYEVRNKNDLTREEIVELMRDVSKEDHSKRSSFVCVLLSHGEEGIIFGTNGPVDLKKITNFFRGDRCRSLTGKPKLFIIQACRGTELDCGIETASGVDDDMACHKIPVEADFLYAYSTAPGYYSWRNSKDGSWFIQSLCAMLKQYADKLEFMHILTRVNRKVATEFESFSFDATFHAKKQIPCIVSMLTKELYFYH
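Compound: 8.5 µM single point, 0.8% DMSO / Material: Autoprocessing-dead procaspase-3 D3A mutant enzyme / Timing: 1 h preincubation plus 2 h reaction at 25 °C / Medium: Zinc-free HEPES/NaCl buffer with 0.01% Triton X-100 at pH 7.4 / Technique: 405 nm absorbance of p-nitroaniline, reads at 0 and 120 min / Repeats: one well per compound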
VIM-2 inh = VIM-2 metallo-beta-lactamase inhibitors, primary screen, biochemical, epi-absorbance readout, Pseudomonas aeruginosa enzyme. purified VIM-2, nitrocefin hydrolysis, epi-absorbance fluorescence. inhibition, % at 5.6 µM. 290,000 compounds, 0.89% hits;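 active = inhibition above the mean of all tested compounds plus 3 SD, cutoff set per screening run, cut at about 7.5% in these data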;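 note: red hydrolysis product quenches plate fluorescence so inhibitors raise well fluorescence; 0% = enzyme with DMSO and 100% = DMSO without enzyme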
IMP-1 inh = IMP-1 metallo-beta-lactamase inhibitors, primary screen, biochemical, epi-absorbance readout, Pseudomonas aeruginosa enzyme | metallo-beta-lactamase IMP-1 (Pseudomonas aeruginosa) | purified IMP-1, nitrocefin hydrolysis, epi-absorbance fluorescence | inhibition, % at 5.6 µM | 290,000 compounds, 0.45% hits | AID 1556, 2009;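 active = inhibition above the mean plus 3 SD of all compounds in the same screening run, cut at about 4.5% in these data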;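 note: 0% = IMP-1 with DMSO and 100% = DMSO wells lacking enzyme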
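System: purified recombinant IMP-1 beta-lactamase. Medium: Zinc- and detergent-supplemented HEPES buffer, pH 7.1. Compound: one 5.6 µM dose […]. Schedule: 15 min preincubation plus 25 min reaction at 25 °C. Technique: Epi-absorbance fluorescence, 480 nm excitation, 530 nm emission.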
procasp7 counter = procaspase-7 activators, primary screen, counter-screen for procaspase-3 activator project, biochemical, absorbance, HTS, human. Caspase-7 (Homo sapiens), P55210. recombinant procaspase-7, Ac-DEVD-pNA absorbance 405 nm; D23A/D198A/D206A triple mutant, cannot self-cleave; scale: DMSO 0, 5 µM enzyme 100. activation, % at 8.5 µM. 330,000 compounds, 0.093% hits;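 active = percent activation above the screen-wide mean plus 3 SD, cut at about 25% in these data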
Target sequence (P55210 whole entry D23A/D198A/D206A): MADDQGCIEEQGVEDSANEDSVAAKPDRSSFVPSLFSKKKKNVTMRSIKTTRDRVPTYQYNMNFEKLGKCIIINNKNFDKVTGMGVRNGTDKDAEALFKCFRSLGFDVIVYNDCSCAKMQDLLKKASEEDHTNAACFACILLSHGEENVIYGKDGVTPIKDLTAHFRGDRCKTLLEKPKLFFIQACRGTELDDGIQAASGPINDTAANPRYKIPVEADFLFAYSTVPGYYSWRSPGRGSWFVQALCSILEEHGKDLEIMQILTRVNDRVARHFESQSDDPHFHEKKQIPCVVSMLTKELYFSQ
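Replicates: singlicate. Assay system: Procaspase-7 triple mutant (PC-7 D3A). Signal: 405 nm absorbance of p-nitroaniline. Times: 1 h preincubation, 2 h reaction. Buffer or medium: Zinc-free HEPES pH 7.4 with 300 mM NaCl, 0.01% Triton X-100. Also added: DEVD-pNA substrate. Benchmarks: DMSO wells as 0%, DMSO with 5 µM added PC-7 as 100%.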
VIM-2 inh confirm = P. aeruginosa VIM-2 enzyme inhibition – biochemical, epi-absorbance, HTS, confirmation | inhibition, % at 5.6 µM | 200 compounds, 73% hits | AID 1860, 2009 | shares compounds with IMP-1 inh | purified VIM-2 enzyme, nitrocefin absorbance; in the data active = inhibition above about 8%;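 note: 0% = enzyme with vehicle and 100% = no enzyme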
TEM-1 inh 2 = Serine beta-lactamase TEM-1 inhibition, biochemical epi-absorbance counter-screen for IMP-1/VIM-2 inhibitor program; shares compounds with IMP-1 inh; TEM-1 beta-lactamase, nitrocefin absorbance inhibition; inhibition, % at 5.6 µM; 200 compounds, 50% hits; AID 2184, 2009; in the data active = inhibition above about 0.66%
IMP-1 confirm = IMP-1 metallo-beta-lactamase inhibitors, confirmation, biochemical, epi-absorbance, hits shared with VIM-2 screen. shares compounds with IMP-1 inh. purified IMP-1 enzyme, absorbance substrate hydrolysis. inhibition, % at 5.6 µM. 200 compounds, 60% hits. AID 2189, 2009; in the data active = inhibition above about 4.9%;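 note: 0% = enzyme with vehicle and 100% = vehicle without enzyme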
The depositor's hits bear a star; i = inactive; ? = inconclusive; nt = not tested or not shown.

SMILES | PolyA inhibitor | Neddylation inh | procasp3 activ | VIM-2 inh | IMP-1 inh | procasp7 counter | VIM-2 inh confirm | TEM-1 inh 2 | IMP-1 confirm
Cc1cccc(NC(=S)N(Cc2cccc(Br)c2)CC2CCC(C(=O)O)CC2)c1 (stereo unspecified) | -5 | i | 8 | 0 | -2 | 5 | nt | nt | nt
O=C(O)c1c(C(=O)O)c(-c2ccc(Cl)c(Cl)c2)n2c1CSC2 | 4 | i | 0 | 57* | 4.9* | -7 | 55* | -1 | 3
CNc1ccc2c3c(cccc13)C(=O)N(C)C2=O | -8 | i | -6 | 50* | 44* | -6 | 76* | 87* | 59*
Cc1nc(-n2[nH]c3c(c2=O)CCCC3)[nH]c(=O)c1Cc1ccccc1 | -20 | i | -7 | -3 | -3 | -15 | nt | nt | nt
Cc1n[nH]c(C)c1N1C(=O)c2cccc3c(N4CCCCCC4)ccc(c23)C1=O | -11 | i | -5 | 20* | 16* | -4 | 27* | 21* | 9.3*
O=C(Nc1ccc(Oc2ccc(C(=O)O)c(C(=O)O)c2)cc1)c1cccs1 | 8 | i | -10 | 21* | 5.4* | 0 | 25* | -3 | 4
CNc1nc(-c2cccs2)cc(C(F)(F)F)c1C#N | 0 | nt | 0 | 0 | -2 | 2 | nt | nt | nt
O=C1c2ccccc2-c2onc3ccc(NCCCn4ccnc4)c1c23 | -1 | nt | -10 | 55* | 4.6* | -11 | 89* | 69* | 56*
Cc1ccc(/C=N/NC(=O)c2cccnc2)s1 | 2 | i | 11 | -4 | -4 | 6 | nt | nt | nt
CCOc1ccc(C2=Nc3ccc(Br)cc3C(c3ccc(N4CCOCC4)cc3)=NN2)cc1 | 13 | nt | -9 | 0 | -2 | -4 | nt | nt | nt
Cc1ccc(S(=O)(=O)N2CCN(C(=O)c3c(-c4ccccc4)noc3C)CC2)cc1C | -3 | i | 4 | -1 | -4 | -3 | nt | nt | nt
O=CN1CCN(C(C(=O)NC2CCCC2)c2ccc(Cl)cc2)CC1 (stereo unspecified) | -9 | i | -4 | -2 | -2 | 5 | nt | nt | nt
CCOC(=O)c1c2c3c(cccc3n(C)c1=O)C(=O)c1ccccc1-2 | -27 | i | -10 | 15* | 21* | -15 | 20* | 1.4* | 7.9*
COc1ccc(N2CCC(CNC(=S)Nc3cccc(C)c3)C2)cc1 (stereo unspecified) | -18 | i | -9 | -4 | -3 | -19 | nt | nt | nt
S=C(Nc1ccccc1Cl)N(CCCN1CCOCC1)Cc1ccco1 | 2 | i | -10 | -2 | -1 | -5 | nt | nt | nt
Cc1ccc(-c2ccc(CCC(=O)O)n2CC2CCCO2)cc1 (stereo unspecified) | -2 | nt | 0 | 0 | -1 | -2 | nt | nt | nt
CCOc1ccc(CCN2C(=S)N([C@@H](Cc3ccc(O)cc3)CN3CCC[C@@H]3CN3C(=S)NC[C@@H]3CC(C)C)C[C@@H]2Cc2ccc(O)cc2)cc1 | nt | i | nt | nt | nt | nt | nt | nt | nt
CC(C)n1c(Nc2ccccc2)nc2ccccc21 | 5 | i | -2 | -7 | -5 | 1 | nt | nt | nt
CCC(c1c(C)n(C)n(-c2ccccc2)c1=O)c1c(C)n(C)n(-c2ccccc2)c1=O | 4 | i | 1 | 36* | 39* | -4 | -2 | -4 | -4
NC(=S)c1cc2ccc(O)cc2oc1=O | 13 | nt | nt | 8 | 4.5* | nt | 3 | -8 | -3
CC(=O)Nc1ccc(N2C(=O)c3cccc4c(O)ccc(c34)C2=O)cc1 | -16 | i | 3 | 40* | 34* | -4 | 30* | 34* | 28*
Cc1ccc(N=Cc2sc(O)c3ccccc23)cc1 | -15 | i | -25 | 8.4* | 24* | -31 | 14* | -2 | 1
CCN1CCN(C2=CC3=CC(=C(C#N)C#N)CCC3CC2)CC1 (stereo unspecified) | nt | i | nt | 55* | 72* | nt | 62* | 67* | 58*
Cc1ccc(-c2csc3ncnc(N4CCN(C(=O)c5ccccc5)CC4)c23)cc1 | -10 | i | 3 | -4 | 0 | 14 | nt | nt | nt
O=C(NC12CC3CC(CC(C3)C1)C2)c1ccc([N+](=O)[O-])cc1 | 3 | i | 8 | -1 | -1 | -2 | nt | nt | nt
SMILES | PolyA inhibitor | Neddylation inh | procasp3 activ | VIM-2 inh | IMP-1 inh | procasp7 counter | VIM-2 inh confirm | TEM-1 inh 2 | IMP-1 confirm
Cc1noc(C)c1S(=O)(=O)N(C)C[C@H]1Oc2c(cccc2N(C)C)C(=O)N([C@H](C)CO)C[C@@H]1C | nt | i | 3 | nt | nt | -6 | nt | nt | nt
COc1cc(OC)c(-c2c3cc(O)c(=O)cc-3oc3cc(O)c(O)cc23)cc1OC | nt | i | -6 | 16* | 7.0* | -9 | 49* | 75* | 46*
COc1ccc(N=Nc2nc3cc(Br)c(Br)cc3n2C)c(OC)c1 | nt | i | -3 | 10* | 9.3* | -6 | 3 | 5.6* | -1
COCCCn1c(=NC(=O)c2ccccc2)c(C#N)cc2c(=O)n3cccc(C)c3nc21 | -11 | nt | -23 | 9.3* | 8.5* | -28 | 18* | 32* | 11*
CCN(CC)C(=O)CSc1nc2[nH]ncc2c(=O)[nH]1 | 28 | i | 9 | -1 | -2 | -2 | nt | nt | nt
N#CC(C#N)=C1C=C2C=C(N3CCOCC3)CCC2CC1 (stereo unspecified) | 18 | i | nt | 20* | 17* | nt | 64* | 76* | 60*
Cc1cccn2c(=O)c3cc(C(=O)NCCCn4ccnc4)n(C)c3nc12 | -1 | nt | 2 | 10* | 23* | 2 | 32* | -4 | 2
CCOC(=O)C(NCc1ccccc1OC)(NC(=O)CC)C(F)(F)F (stereo unspecified) | 1 | i | 9 | -2 | -1 | 13 | nt | nt | nt
Cc1ccc(NC(=O)CSc2ccc(-c3cccnc3)nn2)c(C)c1 | 8 | i | 4 | -3 | -5 | -1 | nt | nt | nt
COc1ccc(C)cc1N(CC(=O)O)S(=O)(=O)c1ccc(C)cc1 | 5 | i | -1 | -4 | -4 | -3 | nt | nt | nt
